Measured values reported in ChEMBL document CHEMBL1138302, “Diaryl dihydropyrazole-3-carboxamides with significant in vivo antiobesity activity related to CB1 receptor antagonism: synthesis, biological evaluation, and molecular modeling in the homology model” (J Med Chem, 2007).
Blank lines part the entries; values can stand above or below the compound they belong to. Active and inactive are the calls of the source.

Columns and labels:
Rattus norvegicus [1] = assay: Inhibition of sucrose intake in Zucker fa/fa rat at 10 mg/kg, po after 4 hrs; format: functional; conditions: for inhibition in vivo at 10 mg/kg: Rattus norvegicus, Zucker, po, 4 h
How it was run: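 Female Zucker fa/fa rats (10-12 weeks, 300-350 g) trained six consecutive days on 5% sucrose with food and water withdrawn; day 7 randomized (n=6), dosed orally 10 mg/kg in 0.5% carboxymethylcellulose (2 mL/kg), exposed to sucrose 1 h later for 4 h. Consumption measured; % inhibition vs vehicle control; one-way ANOVA with Dunnett's test.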

Cannabinoid receptor 1 = Cannabinoid receptor 1 (Homo sapiens, UniProt P21554); assay: biochemical; format: cell-based, HEK293
Chain of Cannabinoid receptor 1 (P21554 whole entry): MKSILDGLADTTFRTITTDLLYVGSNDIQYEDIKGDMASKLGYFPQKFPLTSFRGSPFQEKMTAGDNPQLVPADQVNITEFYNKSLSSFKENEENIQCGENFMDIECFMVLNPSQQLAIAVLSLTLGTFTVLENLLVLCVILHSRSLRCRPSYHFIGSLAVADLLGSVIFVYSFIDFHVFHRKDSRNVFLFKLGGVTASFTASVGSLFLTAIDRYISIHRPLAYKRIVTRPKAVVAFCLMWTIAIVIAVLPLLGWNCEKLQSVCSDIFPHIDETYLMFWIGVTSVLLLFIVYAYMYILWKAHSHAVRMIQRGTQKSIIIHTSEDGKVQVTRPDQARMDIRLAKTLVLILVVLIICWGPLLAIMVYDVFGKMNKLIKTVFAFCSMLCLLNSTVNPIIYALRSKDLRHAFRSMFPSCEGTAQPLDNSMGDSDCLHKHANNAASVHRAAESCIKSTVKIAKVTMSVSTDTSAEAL

Cannabinoid receptor 2 = Cannabinoid receptor 2 (Homo sapiens, UniProt P34972); assay: Displacement of [3H]WIN-552122 from human recombinant CB2 receptor expressed in CHOK1 cells; format: cell-based, CHO-K1
Chain of Cannabinoid receptor 2 (P34972 whole entry): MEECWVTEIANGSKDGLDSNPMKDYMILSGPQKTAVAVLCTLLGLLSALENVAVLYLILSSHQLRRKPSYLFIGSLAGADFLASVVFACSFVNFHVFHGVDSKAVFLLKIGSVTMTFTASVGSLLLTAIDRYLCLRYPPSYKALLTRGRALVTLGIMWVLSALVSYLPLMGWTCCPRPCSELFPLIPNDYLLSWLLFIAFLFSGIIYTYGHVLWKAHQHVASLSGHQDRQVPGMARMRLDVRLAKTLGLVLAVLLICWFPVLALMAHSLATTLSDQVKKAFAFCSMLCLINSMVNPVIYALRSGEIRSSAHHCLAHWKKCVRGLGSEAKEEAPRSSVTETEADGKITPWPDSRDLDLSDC

Rattus norvegicus [2] = assay: Inhibition of body weight gain in Zucker fa/fa rat at 10 mg/kg, po; format: functional, organism-based; parameters: dose 10 mg/kg
How it was run: (§1)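 Individually housed female obese Zucker fa/fa rats, groups of six, dosed orally daily 1 h before dark phase for 60 days; body weight recorded daily. Day 61 morning retro-orbital blood drawn and serum triglyceride measured by colorimetric kit. One-way ANOVA with Dunnett's test versus control.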

Rattus norvegicus [3] = assay: Reduction in serum triglyceride level in Zucker fa/fa rat at 10 mg/kg, po after 60 days; format: functional, organism-based; parameters: dose 10 mg/kg; how it was run: as §1
[4] = AUC (0 to infinity) in fasted Zucker fa/fa rat at 30 mg/kg, po; format: ADME, organism-based; parameters: time infinity, dose 30 mg/kg, route oral; conditions: plasma
How it was run: (§2)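 Overnight-fasted female obese Zucker fa/fa rats (n=6), single 30 mg/kg oral dose as suspension in 0.5% carboxymethylcellulose sodium in water. Retro-orbital serial bleeds at 10, 20, 40 min and 1, 2, 4, 6, 8, 24, 48 h; plasma extracted liquid-liquid and quantified by LC-MS against spiked-matrix calibration with internal standard. Noncompartmental parameters computed.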

Mus musculus [5] = assay: Effect on catalepsy in Swiss albino mouse tetrad model assessed as immobility for 5 mins at 1 mg/kg po after 30 mins by ring test in presence of 1 mg/kg cannabinoid agonist WIN-55212-2 relative to control; format: functional
How it was run: (§3)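 Female Swiss albino mice (10-12 weeks, 25-30 g), n=6, dosed orally in 0.5% carboxymethylcellulose (10 mL/kg); 1 h later WIN-55212-2 1 mg/kg iv in 0.01% Tween 80/5% DMSO saline. From 30 min on: rectal temperature before and after treatment; hot plate 55 °C, %MPE, 30 s cutoff; ring-test immobility over 5 min; open-field squares crossed in 5 min at 35 min. Compared with WIN-treated controls.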

Mus musculus [6] = assay: Analgesic activity in Swiss albino mouse tetrad model at 3 mg/kg po by hot plate test in presence of 1 mg/kg cannabinoid agonist WIN-55212-2 relative to control; format: functional; how it was run: as §3
Mus musculus [7] = assay: Effect on change in body temperature in Swiss albino mouse tetrad model at 30 mg/kg po in presence of 1 mg/kg cannabinoid agonist WIN-55212-2 relative to control; format: functional; how it was run: as §3
Mus musculus [8] = assay: Effect on change in body temperature in Swiss albino mouse tetrad model at 1 mg/kg po in presence of 1 mg/kg cannabinoid agonist WIN-55212-2 relative to control; format: functional; how it was run: as §3
Mus musculus [9] = assay: Effect on locomotor activity in Swiss albino mouse tetrad model assessed as number of squares crossed in 5 mins at 3 mg/kg po after 35 mins in presence of 1 mg/kg cannabinoid agonist WIN-55212-2 relative to control; format: functional; how it was run: as §3
[10] = Tmax in fasted Zucker fa/fa rat at 30 mg/kg, po; format: ADME, organism-based; parameters: dose 30 mg/kg, route oral; conditions: in vivo; how it was run: as §2
Mus musculus [11] = assay: Effect on locomotor activity in Swiss albino mouse tetrad model assessed as number of squares crossed in 5 mins at 30 mg/kg po after 35 mins in presence of 1 mg/kg cannabinoid agonist WIN-55212-2 relative to control; format: functional; how it was run: as §3
[12] = Cmax in fasted Zucker fa/fa rat at 30 mg/kg, po; format: ADME, organism-based; parameters: dose 30 mg/kg, route oral; conditions: in vivo; how it was run: as §2
[13] = Drug concentration in fasted Zucker fa/fa rat brain at 30 mg/kg, po after 3 hrs; format: ADME, organism-based; parameters: dose 30 mg/kg, route oral; conditions: read-out: Drug uptake
How it was run: (§4)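 Female obese Zucker fa/fa rats (n=6), fasted, single oral 30 mg/kg in 0.5% carboxymethylcellulose; blood, brain and white adipose tissue taken at 3 h. Tissues saline-washed and homogenized in Tris buffer pH 7.4; plasma and homogenates liquid-liquid extracted and assayed by LC-MS (cyano column, ammonium acetate/TFA–acetonitrile 30:70). Values mean ± SEM.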

Mus musculus [14] = assay: Effect on locomotor activity in Swiss albino mouse tetrad model assessed as number of squares crossed in 5 mins at 10 mg/kg po after 35 mins in presence of 1 mg/kg cannabinoid agonist WIN-55212-2 relative to control; format: functional; how it was run: as §3
Mus musculus [15] = assay: Analgesic activity in Swiss albino mouse tetrad model at 1 mg/kg po by hot plate test in presence of 1 mg/kg cannabinoid agonist WIN-55212-2 relative to control; format: functional; how it was run: as §3
[16] = Drug concentration in fasted Zucker fa/fa rat plasma at 30 mg/kg, po after 3 hrs; format: ADME, organism-based; parameters: dose 30 mg/kg, route oral; how it was run: as §4
[17] = Drug concentration in fasted Zucker fa/fa rat white adipose tissue at 30 mg/kg, po after 3 hrs; format: ADME, organism-based; parameters: dose 30 mg/kg, route oral; conditions: read-out: Drug uptake; how it was run: as §4
Mus musculus [18] = assay: Effect on change in body temperature in Swiss albino mouse tetrad model at 10 mg/kg po in presence of 1 mg/kg cannabinoid agonist WIN-55212-2 relative to control; format: functional; how it was run: as §3
Mus musculus [19] = assay: Effect on catalepsy in Swiss albino mouse tetrad model assessed as immobility for 5 mins at 30 mg/kg po after 30 mins by ring test in presence of 1 mg/kg cannabinoid agonist WIN-55212-2 relative to control; format: functional; how it was run: as §3
Mus musculus [20] = assay: Analgesic activity in Swiss albino mouse tetrad model at 30 mg/kg po by hot plate test in presence of 1 mg/kg cannabinoid agonist WIN-55212-2 relative to control; format: functional; how it was run: as §3
[21] = Half life in fasted Zucker fa/fa rat at 30 mg/kg, po; format: ADME, organism-based; parameters: dose 30 mg/kg, route oral; conditions: in vivo; how it was run: as §2
Mus musculus [22] = assay: Analgesic activity in Swiss albino mouse tetrad model at 10 mg/kg po by hot plate test in presence of 1 mg/kg cannabinoid agonist WIN-55212-2 relative to control; format: functional; how it was run: as §3
Mus musculus [23] = assay: Effect on change in body temperature in Swiss albino mouse tetrad model at 3 mg/kg po in presence of 1 mg/kg cannabinoid agonist WIN-55212-2 relative to control; format: functional; how it was run: as §3
Mus musculus [24] = assay: Effect on catalepsy in Swiss albino mouse tetrad model assessed as immobility for 5 mins at 10 mg/kg po after 30 mins by ring test in presence of 1 mg/kg cannabinoid agonist WIN-55212-2 relative to control; format: functional; how it was run: as §3
Mus musculus [25] = assay: Effect on locomotor activity in Swiss albino mouse tetrad model assessed as number of squares crossed in 5 mins at 1 mg/kg po after 35 mins in presence of 1 mg/kg cannabinoid agonist WIN-55212-2 relative to control; format: functional; how it was run: as §3
Mus musculus [26] = assay: Effect on catalepsy in Swiss albino mouse tetrad model assessed as immobility for 5 mins at 3 mg/kg po after 30 mins by ring test in presence of 1 mg/kg cannabinoid agonist WIN-55212-2 relative to control; format: functional; how it was run: as §3

SMILES: O=C(NN1CCOCC1)C1=NN(c2ccc(Cl)cc2Cl)C(c2ccc(Cl)cc2)C1 (configuration not stated)
Inhibition (Rattus norvegicus [1]): 34.2%

SMILES: O=C(NN1CCOCC1)C1=NN(c2ccc(Cl)cc2)C(c2ccc(Cl)cc2)C1 (configuration not stated)
inhibition in vivo at 10 mg/kg (Rattus norvegicus [1]): 8.1%

SMILES: O=C(NN1CCOCC1)C1=NN(c2ccc(Cl)cc2)C(c2ccccc2)C1 (configuration not stated)
inhibition in vivo at 10 mg/kg (Rattus norvegicus [1]): 5.6%

SMILES: CCCCCc1ccc(C2CC(C(=O)NN3CCOCC3)=NN2c2ccc(Cl)cc2Cl)cc1 (configuration not stated)
inhibition in vivo at 10 mg/kg (Rattus norvegicus [1]): 13.1%

SMILES: COc1ccc(C2CC(C(=O)NN3CCOCC3)=NN2c2ccc(Cl)cc2Cl)cc1 (configuration not stated)
inhibition in vivo at 10 mg/kg (Rattus norvegicus [1]): 9.4%

SMILES: O=C(NN1CCOCC1)C1=NN(c2ccc(Cl)cc2Cl)C(c2cccnc2)C1 (configuration not stated)
inhibition in vivo at 10 mg/kg (Rattus norvegicus [1]): 4%

SMILES: CS(=O)(=O)O.O=C(NN1CCOCC1)C1=NN(c2ccc(Cl)cc2Cl)C(c2ccc(Cl)cc2)C1 (configuration not stated)
Inhibition (Rattus norvegicus [1]): 19.2%

SMILES: Cl.O=C(NN1CCOCC1)C1=NN(c2ccc(Cl)cc2Cl)C(c2ccc(Cl)cc2)C1 (racemic; form 1)
Inhibition (Rattus norvegicus [1]; 10 mg/kg): 34.5%

Ki (Cannabinoid receptor 1): 0.334 µM | Ki (Cannabinoid receptor 2): 21.7 µM
SMILES: O=C(NN1CCOCC1)C1=NN(c2ccc(Cl)cc2Cl)C(c2ccc(Cl)cc2)C1.O=S(=O)(O)O (racemic; form 2)
Inhibition (Rattus norvegicus [1]; 10 mg/kg): 36.4%

SMILES: O=C(NN1CCOCC1)C1=NN(c2ccc(Cl)cc2Cl)C(c2ccc(Cl)cc2)C1 (racemic; form 2)
Activity (Rattus norvegicus [2]): Active | Activity (Rattus norvegicus [3]): Active

SMILES: Cl.O=C(NN1CCOCC1)C1=NN(c2ccc(Cl)cc2Cl)C(c2ccc(Cl)cc2)C1 (single isomer, unassigned; 27)
Inhibition (Rattus norvegicus [1]; 10 mg/kg): 30.1%

Ki (Cannabinoid receptor 1): 0.475 µM | Ki (Cannabinoid receptor 2): 26.4 µM
SMILES: O=C(NN1CCOCC1)C1=NN(c2ccc(Cl)cc2Cl)C(c2ccc(Cl)cc2)C1.O=S(=O)(O)O (single isomer, unassigned; 28)
Inhibition (Rattus norvegicus [1]; 10 mg/kg): 15.4%

AUC(0-inf) [4]: 10 µg·h/mL | Tmax [10]: 3.7 h | Cmax [12]: 0.51 µg/mL | concentration at 3 h [13]: 4860 ng/g | concentration at 3 h [16]: 1.4 µg/mL | concentration at 3 h [17]: 6310 ng/g | Ki (Cannabinoid receptor 1): 0.15 µM | half-life [21]: 17.6 h | Ki (Cannabinoid receptor 2): 24.5 µM
SMILES: O=C(NN1CCOCC1)C1=NN(c2ccc(Cl)cc2Cl)C(c2ccc(Cl)cc2)C1.O=S(=O)(O)O (single isomer, unassigned; 30)
Activity (Mus musculus [5]): 85.2% | MPE (Mus musculus [6]): 12% | Activity (Mus musculus [7]): 0.15 °C | Activity (Mus musculus [8]): -4.24 °C | Activity (Mus musculus [9]): 3 | Inhibition (Rattus norvegicus [1]; 10 mg/kg): 58.6% | Activity (Mus musculus [11]): 25 | Activity (Mus musculus [14]): 13.25 | MPE (Mus musculus [15]): 24% | Activity (Mus musculus [18]): -0.15 °C | Activity (Mus musculus [19]): 18.23% | MPE (Mus musculus [20]): 11.5% | MPE (Mus musculus [22]): -0.15% | Activity (Mus musculus [23]): -2.1 °C | Activity (Mus musculus [24]): 14.2% | Activity (Mus musculus [25]): 0.4 | Activity (Mus musculus [26]): 33.75%

SMILES: O=C(NN1CCOCC1)C1=NN(c2ccc(Cl)cc2Cl)C(c2ccc(Cl)cc2)C1 (single isomer, unassigned; 30)
Activity (Rattus norvegicus [2]): Active | Activity (Rattus norvegicus [3]): Active

SMILES: O=C(NN1CCOCC1)C1=NN(c2ccc(Cl)cc2Cl)C(c2ccc(Cl)cc2)C1.O=S(=O)(O)c1ccccc1 (single isomer, unassigned; 33)
Inhibition (Rattus norvegicus [1]): 17.1%

SMILES: Cl.O=C(NN1CCOCC1)C1=NN(c2ccc(Cl)cc2Cl)C(c2ccc(Cl)cc2)C1 (stereo in doubt; 29)
Inhibition (Rattus norvegicus [1]; 10 mg/kg): 42.2%

AUC(0-inf) [4]: 41.2 µg·h/mL | Tmax [10]: 2.6 h | Cmax [12]: 1.92 µg/mL | concentration at 3 h [13]: 450 ng/g | concentration at 3 h [16]: 0.4 µg/mL | concentration at 3 h [17]: 4250 ng/g | half-life [21]: 26.6 h
SMILES: Cc1c(C(=O)NN2CCCCC2)nn(-c2ccc(Cl)cc2Cl)c1-c1ccc(Cl)cc1 [RIMONABANT]
Activity (Rattus norvegicus [2]): Active | inhibition in vivo at 10 mg/kg (Rattus norvegicus [1]): 36.7% | Activity (Rattus norvegicus [3]): Active
